Data taken from ChEMBL document CHEMBL4028811, “Discovery of 2-substituted 1H-benzo[d]immidazole-4-carboxamide derivatives as novel poly(ADP-ribose)polymerase-1 inhibitors with in vivo anti-tumor activity” (Eur J Med Chem, 2017).

Columns and labels:
[1] = biological target: T1, Poly [ADP-ribose] polymerase 1 (Homo sapiens, UniProt P09874); test: Inhibition of recombinant human PARP1 expressed in Escherichia coli BL21(DE3) using histone as substrate measured after 1 hr in presence of biotinylated NAD+ by ELISA
T1 sequence (P09874 whole entry): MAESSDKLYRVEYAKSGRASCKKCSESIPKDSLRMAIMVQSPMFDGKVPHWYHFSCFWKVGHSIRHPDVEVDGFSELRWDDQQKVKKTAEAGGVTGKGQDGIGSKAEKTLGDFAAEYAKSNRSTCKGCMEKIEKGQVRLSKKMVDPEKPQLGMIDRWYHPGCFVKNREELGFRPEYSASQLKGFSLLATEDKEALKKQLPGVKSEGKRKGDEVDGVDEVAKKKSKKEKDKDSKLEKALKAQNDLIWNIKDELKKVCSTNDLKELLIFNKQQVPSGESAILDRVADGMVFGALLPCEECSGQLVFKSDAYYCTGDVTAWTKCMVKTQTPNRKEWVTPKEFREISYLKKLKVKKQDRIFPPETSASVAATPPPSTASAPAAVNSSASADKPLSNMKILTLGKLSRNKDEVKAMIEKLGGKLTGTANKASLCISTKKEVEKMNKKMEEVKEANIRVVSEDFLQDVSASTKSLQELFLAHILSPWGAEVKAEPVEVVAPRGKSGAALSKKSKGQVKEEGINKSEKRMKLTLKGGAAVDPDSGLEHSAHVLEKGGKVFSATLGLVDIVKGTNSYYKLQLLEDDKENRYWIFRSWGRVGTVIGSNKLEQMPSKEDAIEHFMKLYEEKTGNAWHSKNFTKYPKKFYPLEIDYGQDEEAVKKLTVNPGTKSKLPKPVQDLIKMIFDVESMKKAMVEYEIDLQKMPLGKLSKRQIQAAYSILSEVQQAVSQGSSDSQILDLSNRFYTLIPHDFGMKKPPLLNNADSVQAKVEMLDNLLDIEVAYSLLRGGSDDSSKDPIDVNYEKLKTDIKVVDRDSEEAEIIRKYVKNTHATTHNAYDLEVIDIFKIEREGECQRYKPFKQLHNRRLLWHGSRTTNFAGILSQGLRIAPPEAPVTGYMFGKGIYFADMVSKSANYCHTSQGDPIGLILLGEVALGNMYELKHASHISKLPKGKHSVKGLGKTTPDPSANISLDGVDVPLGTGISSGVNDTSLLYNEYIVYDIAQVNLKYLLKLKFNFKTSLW

[2] = biological target: T1, Poly [ADP-ribose] polymerase 1; test: Inhibition of recombinant human PARP1 expressed in Escherichia coli BL21(DE3) using sheared DNA as substrate measured after 1 hr in presence of NAD+
[3] = biological target: T1, Poly [ADP-ribose] polymerase 1; test: Inhibition of PARP1 in human MX1 cells assessed as potentiation of temozolomide-induced cytotoxicity at 10 uM after 72 hrs by MTT assay relative to temozolomide alone; type: cell-based
How it was run: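 MX-1 cells seeded at 2000/well and exposed for 72 h to TMZ (0–0.5 mmol/L) with or without PARP inhibitor fixed at 10 μmol/L. Survival read by MTT. PF50 = IC50 of TMZ alone / IC50 of TMZ + inhibitor.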

Homo sapiens = species: Homo sapiens; test: Selectivity ratio of IC50 for recombinant human PARP2 to IC50 for recombinant human PARP1
How it was run: (§1)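 Human recombinant PARP2 (and PARP1) expressed and purified, inhibition measured by ELISA, with AZD2281 as positive control. IC50 from concentration–response fitting.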

[4] = biological target: Poly [ADP-ribose] polymerase 2 (Homo sapiens, UniProt Q9UGN5); test: Inhibition of recombinant human PARP2 expressed in Escherichia coli BL21(DE3) using histone as substrate measured after 1 hr in presence of biotinylated NAD+ by ELISA; how it was run: as §1
Sequence of Poly [ADP-ribose] polymerase 2 (Q9UGN5 whole entry): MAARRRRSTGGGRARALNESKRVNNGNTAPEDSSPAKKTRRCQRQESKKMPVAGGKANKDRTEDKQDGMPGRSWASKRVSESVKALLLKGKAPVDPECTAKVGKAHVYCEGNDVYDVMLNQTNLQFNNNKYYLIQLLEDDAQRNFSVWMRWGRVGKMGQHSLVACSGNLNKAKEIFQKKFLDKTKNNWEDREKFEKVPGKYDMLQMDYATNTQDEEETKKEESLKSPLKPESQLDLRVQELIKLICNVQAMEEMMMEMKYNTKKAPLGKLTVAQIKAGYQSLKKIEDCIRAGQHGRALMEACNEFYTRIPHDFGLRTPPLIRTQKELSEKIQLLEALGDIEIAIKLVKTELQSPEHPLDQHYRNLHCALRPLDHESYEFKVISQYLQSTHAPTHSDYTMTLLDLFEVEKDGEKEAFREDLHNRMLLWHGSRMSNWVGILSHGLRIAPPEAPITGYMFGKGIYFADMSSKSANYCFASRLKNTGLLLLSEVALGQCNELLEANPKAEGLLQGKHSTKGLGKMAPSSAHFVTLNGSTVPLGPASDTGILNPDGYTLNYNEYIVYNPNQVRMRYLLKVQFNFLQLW

MX1 [5] = test: Anti-tumor activity against human MX1 cells xenografted in BALB/c mouse assessed as tumor weight at 50 mg/kg, po administered once daily via gavage for 5 days measured after 11 days (reference value: 4.09 +/- 0.64 g); type: functional
How it was run: (§2)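 Female athymic BALB/c nude mice, 8–10 weeks old, implanted s.c. with 1×10^6 MX-1 cells in 0.1 mL PBS. Day 6: grouped at 6/group, tumors 100–300 mm³. Oral gavage once daily. TMZ 50 mg/kg/day for 5 days; single-agent test compound 50 mg/kg/day for 10 days; combinations both orally for 5 days. Body weight and tumor volume measured twice weekly; euthanized day 11.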

MX1 [6] = test: Anti-tumor activity against human MX1 cells xenografted in BALB/c mouse assessed as tumor growth inhibition at 50 mg/kg, po administered once daily via gavage for 5 days measured after 11 days relative to control; type: functional; how it was run: as §2
Mus musculus = test: Toxicity in BALB/c mouse assessed as change in body weight at 50 mg/kg, po administered once daily via gavage for 5 days measured twice every week up to 11 days (reference value: 5.32 g); type: organism-based; conditions: in vivo; how it was run: as §2

Row | SMILES | IC50 [1] [nM] | further results
1 | NC(=O)c1cccc2[nH]c(C(=O)N3CCC(NC4CCNCC4)C3)nc12 (configuration not stated) | 60 | 
2 | NC(=O)c1cccc2[nH]c(C(=O)NC3CCCNC3)nc12 (configuration not stated) |  | IC50 [2]: 199 nM
3 | CC[C@@H]1CN(C(=O)c2nc3c(C(N)=O)cccc3[nH]2)CCN1 | > 100 | 
4 | NC(=O)c1cccc2[nH]c(C(=O)N3CCC(N)C3)nc12 (configuration not stated) | 15 | PF50 [3]: 1.98; Ratio IC50 (Homo sapiens): < 10; IC50 [4]: 48 nM
5 | CC(C)CCN1CCCC(NC(=O)c2nc3c(C(N)=O)cccc3[nH]2)C1 (configuration not stated) |  | IC50 [2]: 708 nM
6 | NC(=O)c1cc(F)cc2[nH]c(C(=O)N3CCC(NC4CCCCC4)CC3)nc12 | 7.54 | PF50 [3]: 0.71; Ratio IC50 (Homo sapiens): < 10; IC50 [4]: 34 nM
7 | NC(=O)c1cccc2[nH]c(C(=O)N3CCC(NC4CCCCC4)CC3)nc12 | 70 | 
8 | CC(C)(C)OC(=O)NC1CCN(C(=O)c2nc3c(C(N)=O)cc(F)cc3[nH]2)C1 (configuration not stated) | > 100 | 
9 | CC(C)(C)OC(=O)N1CCC(NC(=O)c2nc3c(C(N)=O)cccc3[nH]2)C1 (configuration not stated) |  | IC50 [2]: 1810 nM
10 | NC(=O)c1cc(F)cc2[nH]c(C(=O)N3CCC(N)CC3)nc12 | 2.76 | PF50 [3]: 0.98; Ratio IC50 (Homo sapiens): < 10; IC50 [4]: 24 nM
11 | NC(=O)c1cc(F)cc2[nH]c(C(=O)N3CCC(N)C3)nc12 (configuration not stated) | 12 | PF50 [3]: 1.07; Ratio IC50 (Homo sapiens): < 10; IC50 [4]: 19 nM
12 | NC(=O)c1cc(F)cc2[nH]c(C(=O)N3CCC(NC4CCCCC4)C3)nc12 (configuration not stated) | 37 | PF50 [3]: 1.71; Ratio IC50 (Homo sapiens): < 10; IC50 [4]: 38 nM
13 | CCC(CC)N1CCC(NC(=O)c2nc3c(C(N)=O)cc(F)cc3[nH]2)CC1 | 30 | 
14 | NC(=O)c1cccc2[nH]c(C(=O)NC3CCNC3)nc12 (configuration not stated) |  | IC50 [2]: 343 nM
15 | Cn1nnc2c(C(N)=O)ncn2c1=O [TEMOZOLOMIDE] |  | Activity (MX1 [5]): 1.57 g; T/C (MX1 [6]): 38%; inhibition in vivo at 50 mg/kg (MX1 [6]; Mus musculus, MX1, po, read-out: TGI): 62%; Activity (Mus musculus): 0.02 g
16 | NC(=O)c1cccc2[nH]c(C(=O)NC3CCN(C4CCCCC4)C3)nc12 (configuration not stated) |  | IC50 [2]: > 1000 nM
17 | CCCNC1CCN(C(=O)c2nc3c(C(N)=O)cccc3[nH]2)C1 (configuration not stated) | 79 | PF50 [3]: 1.54; Ratio IC50 (Homo sapiens): < 10; IC50 [4]: 75 nM
18 | NC(=O)c1cccc2[nH]c(C(=O)N3CCC(NC4CCCCC4)C3)nc12 (configuration not stated) | 75 | PF50 [3]: 4.17; Ratio IC50 (Homo sapiens): < 10; IC50 [4]: 91 nM
19 | CC(C)(C)OC(=O)N1CCC(N2CCC(NC(=O)c3nc4c(C(N)=O)cccc4[nH]3)CC2)CC1 | 868 | 

Row | SMILES | IC50 [1] [nM] | further results
20 | CC(C)(C)OC(=O)N1CCC(NC2CCN(C(=O)c3nc4c(C(N)=O)cccc4[nH]3)C2)CC1 (configuration not stated) | 1190 | 
21 | NC(=O)c1cccc2[nH]c(C(=O)NC3CCN(C4CCNCC4)CC3)nc12 | 316 | 
22 | NC(=O)c1cccc2[nH]c(C(=O)NC3CCNCC3)nc12 | 101 | PF50 [3]: 1.75; Ratio IC50 (Homo sapiens): < 10
23 | CC[C@H]1CN(C(=O)c2nc3c(C(N)=O)cccc3[nH]2)CCN1 | 19 | 
24 | CC(C)CCN1CCC(NC(=O)c2nc3c(C(N)=O)cccc3[nH]2)CC1 | 111 | 
25 | CCC(=O)N1CCN(C(=O)c2nc3c(C(N)=O)cccc3[nH]2)CC1 | > 100 | 
26 | NC(=O)c1cccc2[nH]c(C(=O)NC3CN4CCC3CC4)nc12 (configuration not stated) | > 100 | 
27 | CC(C)(C)CN1CCC(NC(=O)c2nc3c(C(N)=O)cccc3[nH]2)CC1 | 41 | 
28 | NC(=O)c1cccc2[nH]c(C(=O)NC3CCN(C(=O)C(F)(F)F)CC3)nc12 | 83 | 
29 | CCN1CCC(NC(=O)c2nc3c(C(N)=O)cccc3[nH]2)CC1 | 40 | 
30 | NC(=O)c1cccc2[nH]c(C(=O)N3CCNC(=O)C3)nc12 | 29 | 
31 | NC(=O)c1cccc2[nH]c(C(=O)NC3CCN(CC4CC4)CC3)nc12 | 108 | PF50 [3]: 3.53; Ratio IC50 (Homo sapiens): < 10; IC50 [4]: 130 nM
32 | CCCN1CCC(NC(=O)c2nc3c(C(N)=O)cccc3[nH]2)CC1 | 49 | 
33 | CC(C)CN1CCC(NC(=O)c2nc3c(C(N)=O)cccc3[nH]2)CC1 | 92 | 
34 | CC[C@@H]1CN(C(=O)c2nc3c(C(N)=O)cccc3[nH]2)CCN1C(=O)OC(C)(C)C | > 100 | 
35 | CCC(=O)NC1CCN(C(=O)c2nc3c(C(N)=O)cccc3[nH]2)C1 (configuration not stated) | 83 | 
36 | CC(C)(C)OC(=O)N1CCN(C(=O)c2nc3c(C(N)=O)cccc3[nH]2)CC1 | 152 | 
37 | NC(=O)c1cccc2[nH]c(C(=O)N3CCC(NC4CCNCC4)CC3)nc12 | 316 | 
38 | CC(C)N1CCC(NC(=O)c2nc3c(C(N)=O)cccc3[nH]2)CC1 | 64 | 

Row | SMILES | IC50 [1] [nM] | further results
39 | CC(C)(C)OC(=O)NC1CCN(C(=O)c2nc3c(C(N)=O)cccc3[nH]2)C1 (configuration not stated) | 857 | 
40 | CC(C)(C)OC(=O)NC1CCN(C(=O)c2nc3c(C(N)=O)cc(F)cc3[nH]2)CC1 | 80 | 
41 | CC(C)(C)OC(=O)N1CCC(NC2CCN(C(=O)c3nc4c(C(N)=O)cccc4[nH]3)CC2)CC1 | 250 | 
42 | NC(=O)c1cccc2[nH]c(C(=O)N3C[C@H]4CCCN[C@H]4C3)nc12 | 116 | 
43 | CCC(CC)N1CCC(NC(=O)c2nc3c(C(N)=O)cccc3[nH]2)CC1 | 302 | 
44 | CC(C)(C)OC(=O)NC1CCN(C(=O)c2nc3c(C(N)=O)cccc3[nH]2)CC1 | 968 | 
45 | CCC(CC)N1CCN(C(=O)c2nc3c(C(N)=O)cc(F)cc3[nH]2)CC1=O | 88 | 
46 | CC(C)(C)OC(=O)N1CCCC(NC(=O)c2nc3c(C(N)=O)cccc3[nH]2)C1 (configuration not stated) |  | IC50 [2]: 1150 nM
47 | NC(=O)c1cccc2[nH]c(C(=O)NC3CCCN(C4CCNCC4)C3)nc12 (configuration not stated) |  | IC50 [2]: 793 nM
48 | CC[C@H]1CN(C(=O)c2nc3c(C(N)=O)cccc3[nH]2)CCN1C(=O)OC(C)(C)C | 100 | 
49 | CC(C)CN1CCN(C(=O)c2nc3c(C(N)=O)cccc3[nH]2)CC1 | 81 | 
50 | NC(=O)c1cc(F)cc2[nH]c(C(=O)N3CCNC(=O)C3)nc12 | 15 | 
51 | NC(=O)c1cccc2[nH]c(C(=O)NC3CCN(C4CCCCC4)CC3)nc12 | 311 | 
52 | NC(=O)c1cccc2[nH]c(C(=O)N3CCC(N)CC3)nc12 | 29 | PF50 [3]: 1.99; Ratio IC50 (Homo sapiens): < 10; IC50 [4]: 73 nM
53 | CC(C)(C)OC(=O)N1CCC(NC(=O)c2nc3c(C(N)=O)cccc3[nH]2)CC1 | 644 | 
54 | NC(=O)c1cccc2[nH]c(C(=O)NC3CCN(CC(F)(F)F)CC3)nc12 | 34 | PF50 [3]: 0.93; Ratio IC50 (Homo sapiens): < 10; IC50 [4]: 100 nM
55 | CC(C)(C)OC(=O)N1CCC(N2CCCC(NC(=O)c3nc4c(C(N)=O)cccc4[nH]3)C2)CC1 (configuration not stated) |  | IC50 [2]: 818 nM
56 | NC(=O)c1cccc2[nH]c(C(=O)NC3CCCN(C4CCCCC4)C3)nc12 (configuration not stated) |  | IC50 [2]: 382 nM
57 | NC(=O)c1cccc2[nH]c(C(=O)N3CCNCC3)nc12 | 42 | 
